Only a selection was taken, and hits are over-represented in it overall.
A1 inh = caspase 3/7 activation in MEF A1-2A-BIM cells, primary screen, A1 inhibitor project, cell-based, luminescence, HTS; caspase activation, % (no concentration beside the values); AID 2462, 2010; Caspase-Glo 3/7 luminescence, 3 h; percent of clofoctol response, vehicle zero; 0.066% of 330,000 active;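 active = over half of replicate activation scores above 10%, or exactly half above 10 with the replicate mean above 10; inconclusive = replicate mean below 10 yet half the replicates above 10; inactive = over half of replicates below 10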
XBP1 UPR activ = activators of adaptive XBP1 UPR arm, primary screen, cell-based, CHO-XBP1 luciferase reporter, luminescence, uHTS; IRE1-XBP1 UPR activation; percent of tunicamycin response, DMSO as zero; activation, % at 20 µM; 0.33% of 330,000 active; AID 463104, 2010;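 active = versus positive control, 20 µM dose yields 30% or more activation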;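 also: 100% = tunicamycin at 10 µg/mL and 0% = DMSO only wells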
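Material: IRE1-XBP1 luciferase reporter CHO line / Quantity: one thousand reporter cells per well / Buffer or medium: F12 with 10% serum / Compound: 20 µM single concentration, DMSO 1% / Times: 6 h treatment, 37 °C / Detection: Steady-Glo luciferase glow luminescence, 10 min after reagent addition / Benchmarks: tunicamycin high, DMSO low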
CHOP UPR activ = activators of apoptotic CHOP UPR arm, primary screen, cell-based, CHO-CHOP luciferase reporter, luminescence, uHTS; 0.34% of 330,000 active; UPR activation; percent of tunicamycin response over DMSO baseline; activation, % at 10 µM; AID 449763, 2010;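 active = at 10 µM dose, activation of 40% or more, normalized to positive control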;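 also: 100% = tunicamycin at 10 µg/mL and 0% = DMSO alone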
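Test system: CHO-CHOP cells, stable luciferase reporter of PERK-eIF2a-CHOP signalling | Quantity: 500 CHO-CHOP cells per well | Buffer or medium: F12 plus 10% serum | Compound dosing: 10 µM single point, 0.5% DMSO | Schedule: 6 h compound treatment, 37 °C | Signal: Luciferase luminescence | Control set: Tunicamycin high control, DMSO low control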
CHOP inhibitor = inhibitors of CHOP promoter induction, primary screen, cell-based, unfolded protein response, luciferase reporter; inhibition, % at 10 µM; 3.8% of 220,000 active; CHO-K1 CHOP-promoter luciferase, tunicamycin-induced, 15-18 h; AID 2732, 2010;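 active = compounds that reduced the stress-induced luciferase reporter signal by more than about 70% of percent inhibition, limit read from the data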;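 also: 0% = tunicamycin plus vehicle and 100% = wells without tunicamycin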
* = called active by the depositor; u = inconclusive; x = not tested or not shown; ! = repeats disagree.

SMILES	A1 inh	XBP1 UPR activ	CHOP UPR activ	CHOP inhibitor
CCOc1cccc(CN2CCC(n3nccc3NC(=O)C3CC3)CC2)c1O	0	-2	2	x
CCN1CCN(Cc2ccc(NC(=O)c3ccc(C)c(NC(=O)c4nccn4C)c3)cc2C(F)(F)F)CC1	1	-2	-1	55
CC(C)(C)C(=O)NC(=S)NNC(=O)c1ccc(Cl)cc1Cl	0	13	0	92*
COC(=O)C1=C(C)Nc2nc3ccccc3n2C1c1ccccc1F (stereo not drawn)	0	1	-1	-12
COc1ccc(OCC(=O)NNC(=S)NC(=O)C2CCCCC2)cc1	-1	0	0	x
Cc1cc(NC(=O)CNCC(c2ccccc2)N(C)C)c([N+](=O)[O-])cc1C (stereo not drawn)	0	-3	-2	x
Cc1ccc(NC(=O)NCC2CCN(Cc3cccc(Cl)c3)CC2)cc1Cl	0	-3	2	89*
CCC(C)(C)NC(=O)CN(Cc1ccc(F)cc1)C(=O)CCC(=O)Nc1ccccn1	-1	3	0	x
COc1ccc(Cn2nc(-c3ccccc3)c(N3CCCCC3)cc2=O)cc1	0	-1	-3	74*
Fc1ccc(CNCc2ccc3c(c2)OCO3)cc1	0	-1	1	x
COC(=O)c1c(C)oc2ccc(N(C(=O)c3ccncc3)S(=O)(=O)c3ccc4ccccc4c3)cc12	0	-2	4	53
Cc1ccc(S(=O)(=O)c2c(C)nn(C(C)(C)C)c2OC(=O)c2cccs2)cc1	0	-5	1	72*
COc1ccc(/C=C(\C#N)c2nc3ccccc3[nH]2)cc1O	x	3	4	x
COc1ccccc1C(=O)N/C(=C\c1cn(C)c2ccccc12)C(=O)NCCCn1ccnc1	2	-5	-2	x
COC(=O)c1ccc2c(c1)c(-c1ccccc1)c(-c1ccccc1)n2C	x	1	2	x
Cc1ccc(NC(=O)CSc2nnnn2C2CC2)cc1S(=O)(=O)N1CCOCC1	x	-2	-2	x
O=C(c1cnc(N2CCN(c3ccccn3)CC2)c2ccccc12)N1CCN(c2cccc(Cl)c2)CC1	-1	0	10	77*
O=c1[nH]c(CN2CCN(Cc3ccc4c(c3)OCO4)CC2)nc2ccccc12	0	1	1	7
COc1ccc(NC(=O)N(CCN2CCCC2)Cc2cc3cc(OC)c(OC)cc3[nH]c2=O)cc1	0	4	0	78*
O=C1/C(=C/c2ccc([N+](=O)[O-])cc2)C=C(c2ccccc2)N1c1ccc(O)cc1	-1	13	16	81*
CCCSc1nc2c(cnn2-c2ccccc2)c(=O)[nH]1	0	2	-1	80*
CCCCCC1CCC(c2n[nH]c(=S)n2C)CC1 (stereo not drawn)	0	1	-1	95*
Cc1[nH]nc2c1C1(CCN(C(=O)OCc3ccccc3)CC1)C(C#N)=C(N)O2	-1	-2	-2	73*
N#CCCN(C(=O)COC(=O)CCc1c[nH]c2ccccc12)c1ccccc1	1	-1	0	x
CC1CCc2nc(NC(=O)C3CC3)sc2C1 (stereo not drawn)	-1	2	4	-9
SMILES	A1 inh	XBP1 UPR activ	CHOP UPR activ	CHOP inhibitor
CCCCCc1nc2c(=O)n(C)c3ccccc3c2o1	1	3	5	16
CSCC[C@H](NC(=O)C1CCC(CNC(=O)[C@@H]2CCCN2C(=O)OC(C)(C)C)CC1)C(=O)O (stereo partly drawn)	0	-1	1	x
C/C(CC(=O)Nc1ccc(OCc2ccccc2)cc1)=N\NC(=O)C(=O)Nc1cccc(C)c1	3	2	0	94*
CSc1nnc(CCCCCCCCc2nnc(SC)o2)o1	0	1	1	20
CCOC(=O)N1CCN(S(=O)(=O)N2CCCC(C(=O)NCc3ccc(OC)cc3)C2)CC1 (stereo not drawn)	-1	-1	1	x
C=C(C)c1cccc(C(C)(C)NC(=O)Nc2cc(C)ccn2)c1	0	0	4	92*
COc1ccc(-c2[nH]c(-c3ccc(SC)cc3)nc2SCC(=O)Nc2nccs2)cc1	1	3	2	77*
COc1ccc(C2SCC(=O)N2CC23CC4CC(CC(C4)C2)C3)cc1 (stereo not drawn)	0	0	0	86*
O=c1oc(-c2ccc(O)c(O)c2)cc2cc(O)cc(O)c12	x	11	9	x
Cc1cc(SCC(=O)Nc2ccc3[nH]c(=O)[nH]c3c2)nc2ccccc12	0	5	1	x
CCOc1ccccc1NC(=O)Cn1nnc(C(=O)Nc2ccccc2Cl)c1N	x	-2	4	73*
CCOC(=O)c1sc(SC)c2c1CCCC2=O	0	-1	0	13
CCC(C)c1ccc(NC(=S)NCCn2cc(Br)cn2)cc1 (stereo not drawn)	0	-3	0	72*
CCn1c(Cl)c(C=O)s/c1=N\S(=O)(=O)c1ccccc1	56*	-7	-11	105*
COc1ccc(Nc2cnn(-c3nc4ccccc4s3)c(=O)c2Cl)cc1	0	x	x	75*
CC1(C)N=C(SCC(=O)Nc2ccc(Cl)cc2)C(c2ccc(Cl)cc2)=N1	0	1	-1	72*
CC(C)CC(=O)Nc1c2c(nn1-c1ccc(F)cc1)CS(=O)C2 (stereo not drawn)	1	-5	-1	x
O=c1[nH]c(O)c(/C=C2\C=Nc3ccc(Br)cc32)[nH]1	-1	1	2	x
CC(C)CCNC(=O)c1cn(CC(C)C)c(=O)c2c1c1ccccc1n2C	0	1	1	x
CCn1cc(Cl)c(C(=O)N2N=C3/C(=C/c4cccs4)CCCC3C2c2cccs2)n1 (stereo not drawn)	1	0	1	83*
Cn1cc(/C=C/C(=O)c2ccccc2)c2ccccc21	-6	-5	-3	30
CCCCCc1cc(=O)oc2c(C(CCN3CCCCC3)c3ccc(OC)cc3)c(OC)cc(OC)c12 (stereo not drawn)	3	10	6	72*
C=CCNc1nc(Cl)nc(Nc2ccc(OC)cc2)n1	-1	5	0	28
CCCCCCCc1nc2c(=O)n(C)c3ccccc3c2o1	-1	2	1	89*
CCOC(=O)c1ccc(Oc2nc(N(C)C)nc(N(C)C)n2)cc1	1	0	-1	71*
COc1ccc2c(c1)OC[C@H]1[C@H]2N2C(=O)CN(Cc3ccc(C)cc3)C(=O)[C@@]2(C)[C@H]1c1ccccc1	2	-6	2	x
C=CCOc1ccccc1CN1CCN(CCc2ccccc2)C(CCO)C1 (stereo not drawn)	-1	-5	1	x
N#Cc1nc(-c2ccc(F)cc2)oc1NCc1ccccc1	1	1	1	82*
OCCN1CCN(C2Cc3cc(Cl)ccc3Sc3ccc(Cl)cc32)CC1 (stereo not drawn) (tested in a mixture with another compound)	-1	2	0	75*

Bioassay records: PubChem BioAssay, several laboratories
